How the values were obtained:
B2 bradykinin receptor [1] = target: T1, B2 bradykinin receptor (Cavia porcellus, UniProt O70526); assay: Inhibition of the specific binding of [3H]BK to Bradykinin receptor B2 in guinea pig ileum membrane preparations; type: cell membranes
T1 sequence (O70526 whole entry): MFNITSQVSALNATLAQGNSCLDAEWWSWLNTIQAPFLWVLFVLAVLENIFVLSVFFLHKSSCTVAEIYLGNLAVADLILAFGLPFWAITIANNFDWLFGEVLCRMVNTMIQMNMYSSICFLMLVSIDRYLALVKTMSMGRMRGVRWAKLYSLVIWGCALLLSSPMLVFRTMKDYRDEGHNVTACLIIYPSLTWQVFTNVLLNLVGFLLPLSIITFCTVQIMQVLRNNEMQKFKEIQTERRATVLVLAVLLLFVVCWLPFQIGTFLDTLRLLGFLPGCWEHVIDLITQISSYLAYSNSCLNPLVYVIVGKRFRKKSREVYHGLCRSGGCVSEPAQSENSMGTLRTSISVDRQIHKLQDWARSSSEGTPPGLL
Procedure, shortened: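 Male Hartley guinea pig ileum membranes (100000g pellet) at 0.2 mg protein/mL in pH 6.8 TES buffer with phenanthroline, bacitracin, DTT, captopril, BSA. Incubated with 0.06 nM [3H]BK plus varying compound concentrations, 60 min, room temperature. Filtration harvest, scintillation counting. Nonspecific binding defined with 1 µM unlabeled BK. IC50 as mean of at least three determinations.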

B2 bradykinin receptor [2] = target: T2, B2 bradykinin receptor (Homo sapiens, UniProt P30411); assay: Inhibition of the specific binding of [3H]BK to human recombinant Bradykinin receptor B2 expressed in CHO cells.; type: cell-based
T2 sequence (P30411 whole entry): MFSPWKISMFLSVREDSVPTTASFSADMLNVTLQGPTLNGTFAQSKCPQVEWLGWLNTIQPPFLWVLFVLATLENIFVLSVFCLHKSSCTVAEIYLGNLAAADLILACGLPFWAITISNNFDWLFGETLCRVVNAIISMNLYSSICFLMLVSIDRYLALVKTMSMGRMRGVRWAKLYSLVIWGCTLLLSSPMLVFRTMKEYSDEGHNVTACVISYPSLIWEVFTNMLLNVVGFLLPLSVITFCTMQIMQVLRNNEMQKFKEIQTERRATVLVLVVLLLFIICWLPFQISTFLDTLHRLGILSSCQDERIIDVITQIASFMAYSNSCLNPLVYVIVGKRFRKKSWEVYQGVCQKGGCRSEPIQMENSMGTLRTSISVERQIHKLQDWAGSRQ
Procedure, shortened: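 Intact CHO (dhfr-) cells stably expressing human B2, seeded at 3.0 × 10^4 cells/well and cultured 1 day. Incubated with 1.0 nM [3H]BK and compound, 2 h at 4 °C, in HEPES/N-methyl-D-glucamine buffer pH 7.2 with bacitracin, enalaprilat, BSA. Cells solubilized in SDS/NaOH for scintillation counting. Nonspecific binding defined with 1 µM BK. Run three times.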

Cavia porcellus = assay: Antagonistic activity in inhibiting BK-induced bronchoconstriction in guinea pigs by oral administration at 1 mg/kg dose.; type: functional
Procedure, shortened: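 Male Hartley guinea pigs (470-750 g), fasted overnight, anesthetized with pentobarbital 30 mg/kg ip, ventilated 10 mL/kg at 60 breaths/min; alcuronium 0.5 mg/kg iv, propranolol 10 mg/kg sc. BK 5 µg/kg iv; peak rise in insufflation pressure (modified Konzett–Rössler). Compound in 0.5% methylcellulose given via esophageal cannula; BK repeated 30 min later. % inhibition vs vehicle group; n = 3-4/dose.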

Structure (SMILES)	IC50 (B2 bradykinin receptor [1]) [nM]	IC50 (B2 bradykinin receptor [2]) [nM]	inhibition in vivo at 1 mg/kg (Cavia porcellus) [%]
CNC(=O)c1ccc(/C=C/C(=O)Nc2cccc(-c3ccc(C)c(COc4cccc5ccc(C)nc45)c3C)c2)cc1	94	> 10000	
CNC(=O)c1ccc(/C=C/C(=O)NCC(=O)N(C)c2ccc(Cl)c(COc3cccc4ccc(C)nc34)c2)cc1	5.1	110	
CNC(=O)c1ccc(/C=C/C(=O)NCC=Cc2ccc(Cl)c(COc3cccc4ccc(C)nc34)c2Cl)cc1	220	710	
CC(=O)Nc1ccc(/C=C/C(=O)NCC(=O)Nc2ccc(Cl)c(COc3cccc4ccc(C)nc34)c2Cl)cn1	280	4200	
CNC(=O)c1ccc(/C=C/C(=O)NC/C=C\c2ccc(Cl)c(COc3cccc4ccc(C)nc34)c2Cl)cc1	17	14	
CNC(=O)c1ccc(/C=C/C(=O)NCC(=O)N(C)c2cccc(COc3cccc4ccc(C)nc34)c2C)cc1	17	150	
CNC(=O)c1ccc(/C=C/C(=O)NCC(=O)N(C)c2ccc(OC)c(COc3cccc4ccc(C)nc34)c2OC)cc1	17	210	

These reach a lower IC50 (B2 bradykinin receptor [2]). Values come first.

IC50 (B2 bradykinin receptor [1]) [nM]	IC50 (B2 bradykinin receptor [2]) [nM]	Structure (SMILES)	inhibition in vivo at 1 mg/kg (Cavia porcellus) [%]
2.8	5.8	CNC(=O)c1ccc(/C=C/C(=O)NCc2sccc2-c2ccc(C)c(COc3cccc4ccc(C)nc34)c2C)cc1	
	2.6	CNC(=O)c1ccc(/C=C/C(=O)NCc2ccccc2-c2ccc(C)c(COc3cccc4ccc(C)nc34)c2C)cc1	
0.76	0.51	Cc1ccc2cccc(OCc3c(Cl)ccc(N(C)C(=O)CNC(=O)/C=C/c4ccc(/C=C/c5ccncc5)nc4)c3Cl)c2n1	87.3
0.55	3.2	Cc1ccc2cccc(OCc3c(Cl)ccc(N(C)C(=O)CNC(=O)/C=C/c4ccc(N5CCCC5=O)cc4)c3Cl)c2n1	85.3
0.58	0.41	Cc1ccc2cccc(OCc3c(Cl)ccc(-n4cccc4CNC(=O)/C=C/c4ccc(N5CCCC5=O)cc4)c3Cl)c2n1	36
0.64	0.26	CNC(=O)c1ccc(/C=C/C(=O)NCc2cccn2-c2ccc(Cl)c(COc3cccc4ccc(C)nc34)c2Cl)cc1	67.9
0.56	0.37	CC(=O)Nc1ccc(/C=C/C(=O)NCc2cccn2-c2ccc(Cl)c(COc3cccc4ccc(C)nc34)c2Cl)cn1	82.1
